Sampled rows, rich in hits. Any-hit rate of the full collection: about 1.2%.
Rce1 inh: inhibitors of yeast Ras-converting enzyme; Q03530; yeast membranes, quenched prenylated peptide cleavage fluorescence; calls only; 290,000 tested, 0.27% active; AID 2563;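 active = fall in fluorescence gain of 50% or more versus controls, with final raw signal at or below 3038400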;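 note: plate controls were neutral control wells for no effect and wells lacking membranes for full effect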
p-CIP stab down: lowers stability of the mouse p/CIP coactivator protein; Q05BA5; F442A p/CIP-EGFP cells, EGFP fluorescence, 16 h; decrease of EGFP signal, % at 10 µM; 290,000 tested, 0.01% active;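 active = EGFP signal decrease of at least 30% at 10 µM or well 3 SD below plate mean, unless failing retest; inactive = the rest, including hits failing retest or dose response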
Lipid droplet: hepatic lipid droplet formation modulation | 240,000 tested, 0.4% active | AID 1656 | inhibition, % at 6.5 µM | AML12 mouse hepatocytes, oleate lipid droplets, BODIPY imaging;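 active = lipid droplet intensity inhibited by at least 50%, with more than 500 cells counted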
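Assay system: AML12 mouse liver cells | Compound: 6.5 µM single-point dosing | Schedule: Overnight exposure | Technique: Fluorescence imaging, 20x objective, two fields per well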
GAA850 FXN act: frataxin GAA850 promoter activation | 360,000 tested, 0.56% active | HEK293 lucGAA850 FXN promoter luciferase reporter, 24 h; percent of 10 µM SAHA response | activation, % at 6 µM;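 active = activation above the average of all compounds screened plus 3 SD, cutoff fixed separately per campaign, cut at about 7.5% in these data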;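 note: 0% = DMSO wells and 100% = 10 µM SAHA wells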
proCasp3 act: activators of human procaspase-3 | AID 463141 | activation, % at 8.5 µM | 330,000 tested, 0.11% active | recombinant procaspase-3 D3A, Ac-DEVD-pNA absorbance 405 nm | P42574;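 active = activation above the mean of all tested compounds plus 3 SD, cut at about 21% in these data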;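 note: 0% = DMSO alone and 100% = DMSO wells spiked with extra 5 µM PC-3 D3A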
Target sequence (P42574 whole entry D9A/D28A/D175A): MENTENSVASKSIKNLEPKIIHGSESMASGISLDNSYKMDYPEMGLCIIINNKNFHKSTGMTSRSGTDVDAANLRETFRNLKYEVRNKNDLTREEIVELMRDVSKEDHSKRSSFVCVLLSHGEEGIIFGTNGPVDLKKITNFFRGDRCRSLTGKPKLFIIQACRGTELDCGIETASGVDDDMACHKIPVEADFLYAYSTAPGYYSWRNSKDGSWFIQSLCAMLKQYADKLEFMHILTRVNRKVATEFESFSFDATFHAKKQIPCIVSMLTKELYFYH
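Technique: 405 nm absorbance of p-nitroaniline, reads at 0 and 120 min; Test system: Procaspase-3 D3A mutant; Incubation: 1 h enzyme-compound preincubation, then 2 h substrate reaction, 25 °C; Repeats: singlicate, each compound tested once; Benchmarks: low control DMSO wells, high control DMSO plus 5 µM PC-3 D3A.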
procasp7 counter: activates human procaspase-7, counter-screen for procaspase-3 activators. P55210. recombinant procaspase-7, Ac-DEVD-pNA absorbance 405 nm; D23A/D198A/D206A triple mutant, cannot self-cleave; scale: DMSO 0, 5 µM enzyme 100. activation, % at 8.5 µM. 330,000 tested, 0.093% active;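 active = percent activation above the screen-wide mean plus 3 SD, cut at about 25% in these data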
Target sequence (P55210 whole entry D23A/D198A/D206A): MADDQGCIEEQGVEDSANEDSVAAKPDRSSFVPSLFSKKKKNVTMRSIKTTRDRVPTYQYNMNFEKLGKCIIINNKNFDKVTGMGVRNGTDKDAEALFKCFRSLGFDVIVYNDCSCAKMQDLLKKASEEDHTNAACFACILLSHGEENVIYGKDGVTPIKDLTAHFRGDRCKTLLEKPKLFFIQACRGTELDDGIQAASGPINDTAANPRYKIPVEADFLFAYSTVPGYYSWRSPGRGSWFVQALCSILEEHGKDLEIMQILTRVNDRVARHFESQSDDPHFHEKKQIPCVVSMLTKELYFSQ
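Detection: p-Nitroaniline absorbance at 405 nm, read at 0 and 120 min; system: Uncleavable procaspase-7 mutant enzyme; evaluation: % activation from two-timepoint absorbance difference, scaled to controls; times: 1 h enzyme–compound preincubation and 2 h substrate reaction, both 25 °C; buffer or medium: Zinc-free HEPES pH 7.4 with 300 mM NaCl, 0.01% Triton X-100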
GAA30 counter: counter-screen for GAA850 frataxin promoter activators: GAA30 promoter activation; shares compounds with GAA850 FXN act; HEK293 lucGAA30 FXN promoter luciferase, 24 h; DMSO = 0%, 5 µM ipriflavone = 100%; activation, % at 6 µM; 1,900 tested, 66% active;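 active = mean activation above the mean of solvent-only control wells plus 3 SD, cut at about 22% in these data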;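 note: counterscreen of GAA850 promoter hits where activity marks nonselective or luminescence artifacts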
FXN GAA850 conf: confirmation of GAA850 frataxin (FXN) promoter activators | shares compounds with GAA850 FXN act | HEK293 lucGAA850 FXN promoter luciferase reporter, 24 h; 100% = activation by SAHA | activation, % at 6 µM | 1,900 tested, 86% active | AID 588351;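 active = mean activation above a set limit taken from the primary screen, cut at about 8% in these data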;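 note: 0% = DMSO wells and 100% = 10 µM SAHA wells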
Starred values were filed as active, the others as inactive; i = inactive; · = no result shown.

SMILES	Rce1 inh	p-CIP stab down	Lipid droplet	GAA850 FXN act	proCasp3 act	procasp7 counter	GAA30 counter	FXN GAA850 conf
COCCNC(=O)C1(C)CCCN(Cc2cn(C)c3ccccc23)C1 (centres undefined)	·	·	·	-2	·	·	·	·
C=CCc1c(C)nc(-c2ccccc2)nc1Nc1ccccc1O	i	-6	-2	7.9*	-5	-4	30*	21*
CCNC(=O)C1(C)CCCN(Cc2ccc3ccccc3c2Br)C1 (centres undefined)	·	·	·	-1	·	·	·	·
COc1ccccc1NC(=O)CN1CCC(n2c(C)nc3cc(F)ccc32)CC1	i	-7	·	9.1*	0	12	1	7.8*
CCC(=O)N1CCC1(C)C(=O)Nc1ccc(Cl)c(Cl)c1 (centres undefined)	·	·	·	3	·	·	·	·
CC(C)(C)N1C(=O)[C@H]2[C@@H](c3ccc(Br)cc3)N3C(=O)N(c4cccc(F)c4)C(=O)[C@@]3(C)[C@H]2C1=O	i	·	·	8.8*	-3	0	34*	18*
COCCNC(=O)c1cc(-c2ccccc2)nn1CC1CC(c2cccc([N+](=O)[O-])c2)=NO1 (centres undefined)	i	·	·	0	7	3	·	·
CC=Cc1cc(OC)c2c(c1)C(C)C(c1ccc(O)c(OC)c1)O2 (centres undefined)	·	·	·	1	·	·	·	·
COc1cc(NC(=O)COc2ccc([N+](=O)[O-])cc2)ccc1NC(=O)c1ccco1	·	·	·	1	·	·	·	·
CC1(C)CC(=O)c2c(O)cc(OCc3ccc(Br)cc3)cc2O1	i	-14	-2	9.4*	-4	-24	99*	36*
CCCS/C(N)=N/N=C/c1cc(C)ccc1O	i	-4	9	8.6*	-2	3	102*	33*
CCC(=O)Nc1ccc(C(=O)Cn2ncc(Cl)c(Cl)c2=O)cc1	i	-20	-3	8.7*	-3	-2	22*	11*
CSc1nc(N)nc(SC2C=CCCC2)c1C#N (centres undefined)	i	-22	0	13*	-11	9	41*	22*
COc1ccc(C2C=C(C34CC5CC(CC(C5)C3)C4)NC(=S)N2)cc1OC (centres undefined)	i	0	8	7.7*	-3	-2	10	11*
COc1ccc(C2=Nn3c(nnc3C3CCCCC3)SC2)cc1OC	i	-8	20	13*	-7	-3	14	13*
CCc1nc2ccc(C(=O)NCC3CCCCC3)cn2c1N(C)Cc1nccs1	·	·	·	-2	·	·	·	·
CCn1c(-c2ccccc2)csc1=Nc1ccc(O)cc1	i	7	22	9.3*	-13	-1	99*	37*
COc1cccc(C(O)c2nc(-c3ccc(F)c(Cl)c3)cs2)c1 (centres undefined)	·	·	·	0	·	·	·	·
Cc1ccsc1C(=O)N1CCc2ccccc2C1	·	2	-8	8.4*	8	5	43*	15*
COc1ccc(C2CC(C(C)(C)C)=NN2c2ccc(S(N)(=O)=O)cc2)cc1 (centres undefined)	·	·	·	1	11	8	·	·
Cc1cccc(N/C(N)=N/c2nc3c(c(=O)[nH]2)CCCC3)c1	i	6	16	2	5	-10	·	·
Cc1cccc2nc(CSc3nc4ccc([N+](=O)[O-])cc4[nH]3)c(Br)n12	i	0	-28	14*	-17	-11	37*	17*
CC1=C(C(=O)N(C)C)CC(CC(=O)NCc2cccc3ccccc23)C(=O)N1CCCN1CCCC1=O (centres undefined)	·	·	·	-2	·	·	·	·
O=C(Nc1ccccc1O)c1csc2c1CCCC2	i	-5	2	11*	-2	10	119*	44*
CC(C)(C)CCN1CCC(CN2CCNC2=S)CC1	·	·	·	0	·	·	·	·
SMILES	Rce1 inh	p-CIP stab down	Lipid droplet	GAA850 FXN act	proCasp3 act	procasp7 counter	GAA30 counter	FXN GAA850 conf
Nc1nc(SCc2ccc(Cl)cc2Cl)ns1	i	5	2	7.9*	-6	-5	50*	15*
CC(=O)N/C(=C\c1ccccc1)C(=O)OCC(=O)NC(C)C12CC3CC(CC(C3)C1)C2 (centres undefined)	i	-15	-1	13*	-4	1	30*	13*
Cc1ccccc1CSc1nsc(N)n1	i	7	·	4	7	15	·	·
CCc1nc2ccc(C(=O)N3CCN(c4ccccc4)CC3)cn2c1N(CCC(C)C)CCN(C)C	·	·	·	-10	·	·	·	·
COc1ccc(Cn2nnnc2C(c2cc3cc(C)cc(C)c3[nH]c2=O)N2CCOCC2)cc1 (centres undefined)	i	2	-57	8.1*	-5	0	11	7
C=C1CCN([C@@H](Cc2ccccc2)C(=O)NCCC(C)C)S(=O)(=O)c2ccccc21	i	·	·	8.0*	-2	-3	12	6
CCOC(=O)c1cnc(SCc2ccccc2)nc1N	i	-1	5	9.9*	5	-10	117*	39*
CC1(C(=O)Nc2nc3ccccc3s2)CC1(Br)Br (centres undefined)	i	-3	·	11*	·	·	103*	36*
COC(=O)[C@]1(C)N[C@H](CN(C)C(=O)Nc2ccc(C)cc2)[C@@H]2C(=O)N(Cc3ccccc3)C(=O)[C@@H]21	·	·	·	12*	1	5	25*	7
CCCCNC(=O)C1(C)CCCCN1C(=O)c1cc2ccccc2s1 (centres undefined)	·	·	·	-2	·	·	·	·
O=C(CNc1cccc2ccccc12)N/N=C/C(Br)=C/c1ccccc1	i	-12	·	13*	-8	14	-19	2
COCc1cc(C)nc(SCc2ccc(Br)cc2)c1C#N	i	·	·	3	-5	0	·	·
COc1ccc(Cn2nnc3c(=O)[nH]c(C(=O)NCCc4ccc(F)cc4)nc32)cc1OC	i	-13	-1	20*	-5	0	9	9.0*
COc1cc(CN2C[C@@H](CO)O[C@@H](n3cnc4c(Nc5ccccc5)ncnc43)C2)cc(OC)c1OC	·	·	·	0	·	·	·	·
